Data taken from ChEMBL document CHEMBL4680109, “A road map for prioritizing warheads for cysteine targeting covalent inhibitors” (Eur J Med Chem, 2018).
Where a name gives a salt, the structure may show the parent alone.

Legend:
Staphylococcus aureus = assay: Inhibition of Staphylococcus aureus MurA expressed in Escherichia coli assessed as residual activity at 100 uM using UNAG and PEP as substrate preincubated for 30 mins in presence of UNAG followed by PEP addition and measured after 15 mins by malachite green colorimetric assay relative to control; details: time 45.0 min
Escherichia coli [1] = assay: Inhibition of Escherichia coli MurA assessed as residual activity at 100 uM using UNAG and PEP as substrate preincubated for 30 mins in presence of UNAG followed by PEP addition and measured after 15 mins by malachite green colorimetric assay relative to control; details: time 45.0 min
Escherichia coli [2] = assay: Inhibition of Escherichia coli MurA assessed as residual activity at 100 uM using UNAG and PEP as substrate preincubated for 30 mins in presence of UNAG followed by PEP addition and measured after 15 mins in presence of 5 mM cysteine by malachite green colorimetric assay relative to control; details: time 45.0 min
Summary of the method: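 MurA from E. coli, with the enzyme diluted in Hepes pH 7.8 containing cysteine (15 mM in buffer, giving 5 mM in incubation). Preincubated with UNAG and compound for 30 min at 37 °C, then PEP added and reacted 15 min at 37 °C. Phosphate read by malachite green at 650 nm. Duplicates; residual activity is versus DMSO control.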

[3] = target: Cathepsin B (Homo sapiens) (UniProt P07858); assay: (§1) Inhibition of recombinant cathepsin B (unknown origin) endopeptidase activity expressed in Escherichia coli assessed as residual activity at 100 uM using Z-RR-AMC as substrate preincubated for 30 mins under shaking in presence of 5 mM cysteine followed by substrate addition relative to control
[4] = target: Cathepsin B (Homo sapiens) (UniProt P07858); assay: as §1, with “exopeptidase” for “endopeptidase”, “Abz-GIVRAK(Dnp)-OH” for “Z-RR-AMC”
[5] = Inhibition of recombinant cathepsin X (unknown origin) expressed in Pichia pastoris assessed as residual activity at 100 uM using Abz-Fek(Dnp)-OH as substrate preincubated for 30 mins under shaking in presence of 5 mM cysteine followed by substrate addition relative to control; details: Homo sapiens
Escherichia coli [6] = assay: Inhibition of Escherichia coli MurA assessed as residual activity at 25 uM using UNAG and PEP as substrate preincubated for 30 mins in presence of UNAG followed by PEP addition and measured after 15 mins by malachite green colorimetric assay relative to control
[7] = Inhibition of Escherichia coli MurA using UNAG and PEP as substrate preincubated for 30 mins in presence of UNAG followed by PEP addition and measured after 15 mins by malachite green colorimetric assay
Summary of the method: (§2)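 IC50 from MurA (E. coli or S. aureus) residual activities at seven compound concentrations. Conditions: 30 min preincubation with UNAG at 37 °C, then PEP, 15 min at 37 °C, in 50 mM Hepes pH 7.8, 0.005% Triton X-114 and 5% DMSO. Malachite green read at 650 nm. Values are means of duplicates.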

[8] = Inhibition of Staphylococcus aureus MurA expressed in Escherichia coli using UNAG and PEP as substrate preincubated for 30 mins in presence of UNAG followed by PEP addition and measured after 15 mins by malachite green colorimetric assay; summary of the method: as §2
Escherichia coli [9] = assay: Inhibition of Escherichia coli MurA assessed as residual activity at 1 mM using UNAG and PEP as substrate preincubated for 30 mins in presence of UNAG followed by PEP addition and measured after 15 mins by malachite green colorimetric assay relative to control; details: time 45.0 min
[10] = Drug degradation in pH 7.4 PBS buffer at 100 uM measured up to 24 hrs by LC-MS/MS analysis; assay type: physicochemical; details: pH 7.4, 24 h
Escherichia coli [11] = assay: Inhibition of Escherichia coli MurA assessed as residual activity at 250 uM using UNAG and PEP as substrate preincubated for 30 mins in presence of UNAG followed by PEP addition and measured after 15 mins by malachite green colorimetric assay relative to control; details: time 45.0 min

Structure (SMILES)	Activity (Staphylococcus aureus) [%]	Activity (Escherichia coli [1]) [%]	Activity (Escherichia coli [2]) [%]	Activity [3] [%]	Activity [4] [%]	Activity [5] [%]	Activity (Escherichia coli [6]) [%]	IC50 [7] [µM]	IC50 [8] [µM]	Activity (Escherichia coli [9]) [%]	Stabilty [10]	Activity (Escherichia coli [11]) [%]
O=C(CCl)Nc1ccccc1	59	100	95	100	88	99						
C[C@@H]1O[C@@H]1P(=O)(O)O							3					
O=C1C=CC(=O)N1Cc1ccccc1	0	2	99	100	87	96		0.565	1.04			
O=C(CCl)Nc1cc(C(F)(F)F)cc(C(F)(F)F)c1	96		80	75		96		75	100			
C=CC(=O)Nc1cc(C(F)(F)F)cc(C(F)(F)F)c1	72		100			92		164		86		
O=c1[nH]sc2ccccc12	0	2	99	100	96	100		1.1	0.926			
COc1ccccc1C(=O)CBr	4	3	100	90	55	74		0.384	1.82			
C/C=C/C#N	97	100	100	100	87	90						
CC#CC(=O)OCC	91	82	100	96	84	96						
O=C(CCl)c1ccccc1 [PHENACYL CHLORIDE]	7	3	93	63	34	86		2.25	3.02			
COc1cc(NC(=O)CCl)cc(OC)c1	52	61	96	90	87	84						
Cc1ccc(S)cc1	23	6	94	100	67	100		1.25	7.83			
C=CS(=O)(=O)c1ccccc1 [(ETHENYLSULFONYL)BENZENE]	30	12	96	100	87	93		15	34			
C/C=N/Nc1cc2ccccc2cn1	54	99	100	100	100	79						
O=C(CCl)N1CCC(Cc2ccccc2)CC1	55		99	78								
O=C(CBr)c1ccccc1	7	2	94	83	27	75						
O=C1C=CC(=O)N1C1CCCCC1	0.3	1	100	96	89	96	85	0.554	0.652			
CCOC(=O)C#Cc1ccccc1	67	75	99	85	70	92						
COC(=O)/C=C/C(=O)OC [DIMETHYL FUMARATE]	82	50	90	100	100	89		172		88		
C=CC(=O)N1CCC(Cc2ccccc2)CC1											Unstable	
S=C=NCc1ccccc1 [BENZYL ISOTHIOCYANATE]	41	3	100	75	18	22		3.7				
FC(F)(F)c1cccc(N=C=S)c1	9	3	99	100	97	87		28	53			
COc1ccc(N=C=S)cc1	91	33	94	100	99	55		45				
S=C=Nc1ccccc1 [PHENYLISOTHIOCYANATE]	75	53	91	100	98	67		90				
COc1cc2c(cc1OC)CN(C(=O)CCl)CC2	54	61	98			97		141	171			
CCOC(=O)C#CC(F)(F)F	31	15	98	100	89	99		24	47			100
C/C=C/C(=O)OC	66	41	96	100	97	84		227				
N#C/C=C/C(F)(F)F	81	47	100	100	88	86		95		100		
